As a reminder, the pIC50 is the IC50 on a negative log10 scale, so that one unit is a factor of ten. A lower pIC50 goes with a high IC50.

Test [1] deals with A-431. Nature of the test: Concentration required to inhibit growth of human carcinoma epidermoid (A431) cell line. Format: functional, cell-based.
The target in test [2] is Receptor tyrosine-protein kinase erbB-2 (Homo sapiens, UniProt P04626). Briefly: Concentration required to inhibit autophosphorylation of cytoplasmic domain of human epidermal growth factor receptor-2.
Test [3] deals with SW-620. Briefly: Concentration required to inhibit growth of human carcinoma colon (SW620) cell line. In kind it is functional, cell-based.
The nature of test [4]: Concentration required to inhibit growth of human carcinoma breast (SKBR3) cell line. In kind it is functional. The settings on record: SK-BR-3. The method, boiled down: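 Cell growth inhibition measured from dose–response curves at five concentrations. […] Reported values average at least two determinations.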
The target of test [5] is Epidermal growth factor receptor (Homo sapiens, UniProt P00533).

pIC50: −log10 of the molar value.

Sequence of Receptor tyrosine-protein kinase erbB-2 (P04626 whole entry, the tested form may be a part): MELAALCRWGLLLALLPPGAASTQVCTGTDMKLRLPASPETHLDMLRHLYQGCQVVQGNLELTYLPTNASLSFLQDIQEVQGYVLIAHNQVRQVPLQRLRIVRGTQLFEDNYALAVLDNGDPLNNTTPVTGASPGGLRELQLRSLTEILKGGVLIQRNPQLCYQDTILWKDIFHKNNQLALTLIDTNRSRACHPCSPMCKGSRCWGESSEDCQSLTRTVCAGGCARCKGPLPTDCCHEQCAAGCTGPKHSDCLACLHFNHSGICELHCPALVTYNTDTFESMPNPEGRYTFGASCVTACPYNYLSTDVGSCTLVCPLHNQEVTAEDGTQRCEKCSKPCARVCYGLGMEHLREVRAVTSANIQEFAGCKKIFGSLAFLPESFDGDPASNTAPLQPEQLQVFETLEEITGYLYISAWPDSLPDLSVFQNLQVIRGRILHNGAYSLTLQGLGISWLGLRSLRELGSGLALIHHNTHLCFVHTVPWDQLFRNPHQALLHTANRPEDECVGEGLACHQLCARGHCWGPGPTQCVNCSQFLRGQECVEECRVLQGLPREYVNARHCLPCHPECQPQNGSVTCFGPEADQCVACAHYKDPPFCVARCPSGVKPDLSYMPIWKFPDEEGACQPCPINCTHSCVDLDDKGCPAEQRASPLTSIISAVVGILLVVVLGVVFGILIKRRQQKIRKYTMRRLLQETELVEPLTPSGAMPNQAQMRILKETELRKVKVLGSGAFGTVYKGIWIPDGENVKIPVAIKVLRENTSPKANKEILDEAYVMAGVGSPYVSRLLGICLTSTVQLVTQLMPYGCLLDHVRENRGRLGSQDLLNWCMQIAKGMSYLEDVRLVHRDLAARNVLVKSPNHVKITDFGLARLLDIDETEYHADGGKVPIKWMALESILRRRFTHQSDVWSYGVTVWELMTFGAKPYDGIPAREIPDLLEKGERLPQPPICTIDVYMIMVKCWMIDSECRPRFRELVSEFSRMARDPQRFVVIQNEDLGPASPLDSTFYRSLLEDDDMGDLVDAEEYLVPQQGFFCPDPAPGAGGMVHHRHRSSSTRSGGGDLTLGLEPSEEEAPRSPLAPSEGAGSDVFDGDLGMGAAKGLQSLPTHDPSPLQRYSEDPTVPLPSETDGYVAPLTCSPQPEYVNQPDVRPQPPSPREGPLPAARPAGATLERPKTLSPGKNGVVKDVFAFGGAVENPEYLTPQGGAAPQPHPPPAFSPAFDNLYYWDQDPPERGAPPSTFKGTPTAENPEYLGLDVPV
Sequence of Epidermal growth factor receptor (P00533 whole entry): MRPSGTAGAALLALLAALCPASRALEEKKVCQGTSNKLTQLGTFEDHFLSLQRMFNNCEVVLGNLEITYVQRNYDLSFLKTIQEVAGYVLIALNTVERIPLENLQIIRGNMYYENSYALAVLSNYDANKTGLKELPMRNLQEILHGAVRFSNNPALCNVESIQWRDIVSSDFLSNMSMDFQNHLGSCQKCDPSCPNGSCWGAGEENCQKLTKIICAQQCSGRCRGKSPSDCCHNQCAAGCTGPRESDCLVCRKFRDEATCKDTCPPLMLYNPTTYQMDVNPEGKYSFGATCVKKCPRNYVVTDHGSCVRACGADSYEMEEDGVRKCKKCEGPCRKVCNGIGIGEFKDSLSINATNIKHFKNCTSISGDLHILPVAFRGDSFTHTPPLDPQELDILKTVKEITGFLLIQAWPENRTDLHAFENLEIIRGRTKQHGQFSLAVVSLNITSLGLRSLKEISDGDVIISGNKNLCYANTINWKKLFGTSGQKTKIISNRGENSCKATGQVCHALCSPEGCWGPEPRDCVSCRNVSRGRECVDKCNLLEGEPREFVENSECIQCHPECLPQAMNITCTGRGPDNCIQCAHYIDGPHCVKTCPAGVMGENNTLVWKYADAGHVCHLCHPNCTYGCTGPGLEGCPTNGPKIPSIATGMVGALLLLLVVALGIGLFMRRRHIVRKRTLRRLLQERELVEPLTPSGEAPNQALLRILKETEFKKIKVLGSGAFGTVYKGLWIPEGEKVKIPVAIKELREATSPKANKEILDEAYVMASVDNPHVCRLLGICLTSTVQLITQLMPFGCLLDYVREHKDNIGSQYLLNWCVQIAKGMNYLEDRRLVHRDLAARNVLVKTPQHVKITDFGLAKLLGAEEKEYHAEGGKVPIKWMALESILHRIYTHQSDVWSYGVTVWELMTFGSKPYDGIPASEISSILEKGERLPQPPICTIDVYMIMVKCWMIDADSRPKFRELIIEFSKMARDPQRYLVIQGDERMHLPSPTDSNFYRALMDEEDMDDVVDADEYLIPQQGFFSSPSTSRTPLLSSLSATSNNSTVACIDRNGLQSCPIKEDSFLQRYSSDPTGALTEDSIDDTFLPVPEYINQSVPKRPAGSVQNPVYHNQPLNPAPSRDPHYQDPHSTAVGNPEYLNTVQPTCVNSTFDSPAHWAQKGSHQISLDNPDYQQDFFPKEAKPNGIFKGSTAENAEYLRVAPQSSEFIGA

Regarding `CC(C)N(CC#CC(=O)Nc1ccc2ncc(C#N)c(Nc3cccc(Br)c3)c2c1)C(C)C`, the pIC50 in test [1] was 6.85; in test [2], 6.49; in test [3], 6.60; in test [4], 7.40.

For the compound `COc1cc2ncc(C#N)c(Nc3ccc(F)c(Cl)c3)c2cc1NC(=O)/C=C/C(C)N(C)C` (stereo not drawn), the pIC50 in test [2] was 4.93; in test [3], 5.95; in test [4], 6.72.

For `C/C=C/C(=O)Nc1cc2c(Nc3ccc(F)c(Cl)c3)c(C#N)cnc2cc1OCC`, the pIC50 was 4.67 in test [2] and 6.77 in test [4].

Regarding `COc1cc(NC(=O)/C=C/CN2CCOCC2)cc2c(Nc3cccc(Br)c3)c(C#N)cnc12`, the values for the pIC50 in test [2], in test [3] and in test [4] were 4.63, 5.02 and 5.58, respectively.

As for `COc1cc2ncc(C#N)c(Nc3ccc(F)c(Cl)c3)c2cc1NC(=O)/C=C/CN1CCOCC1`, the pIC50 in test [2] was 4.50; in test [3], 5.18; in test [4] it was 6.96.

As to `COc1cc2ncc(C#N)c(Nc3ccc(F)c(Cl)c3)c2cc1NC(=O)/C=C/C(C)N1CCOCC1` (stereo not drawn), the pIC50 in test [2] is 4.47; in test [3], 5.31; in test [4], 6.70.

Consider `C=C(CN1CCOCC1)C(=O)Nc1ccc2ncc(C#N)c(Nc3ccc(F)c(Cl)c3)c2c1`, for which the pIC50 in test [2] was 5.36; in test [3], 6.31; in test [4] it was 6.66.

Consider `COc1cc2ncc(C#N)c(Nc3ccc(F)c(Cl)c3)c2cc1NC(=O)/C=C/CN(C)C`, for which the results for the pIC50 in test [2], in test [3] and in test [4] were 5.35, 6.04 and 7.40, respectively.

As to `COCC#CC(=O)Nc1ccc2ncc(C#N)c(Nc3cccc(Br)c3)c2c1`, the pIC50 in test [1] was 6.55; in test [2], 6.52; in test [3], 6.28; in test [4], 6.46; in test [5], 6.02.

On to `CCOc1cc2ncc(C#N)c(Nc3cccc(Br)c3)c2cc1NC(=O)/C=C/CN(C)C`, for which the pIC50 in test [2] is 5.53; in test [3], 5.94; in test [4], 7.52.

For the compound `CCCN(CC#CC(=O)Nc1ccc2ncc(C#N)c(Nc3cccc(Br)c3)c2c1)CCC`, the pIC50 is 6.62 in test [1]; 6.43 in test [2]; 6.40 in test [3]; 7.10 in test [4]; 6.89 in test [5].

On to `COCCOCC#CC(=O)Nc1ccc2ncc(C#N)c(Nc3cccc(Br)c3)c2c1`, for which the pIC50 in test [1] was 6.57; in test [2] it was 6.35; in test [3], 6.47; in test [4], 6.41; in test [5] it was 6.03.

As to `CCOc1cc2ncc(C#N)c(Nc3cccc(Br)c3)c2cc1NC(=O)/C=C/CN1CCOCC1`, the pIC50 is 4.47 in test [2], 5.54 in test [3] and 7.15 in test [4].

Consider `CC#CC(=O)Nc1cc2c(Nc3cccc(Br)c3)c(C#N)cnc2cc1OC`, for which the pIC50 in test [1] was 5.29; in test [2], 5.67; in test [3] it was 5.12; in test [4], 5.08; in test [5] it was 6.04.

On to `COc1cc2ncc(C#N)c(Nc3cccc(Br)c3)c2cc1NC(=O)C#CCN(C)C`, for which the pIC50 in test [1] was 6.96; in test [2], 6.74; in test [3] it was 6.52; in test [4] it was 6.92; in test [5], 7.05.

`COc1cc(NC(=O)/C=C/CN(C)C)cc2c(Nc3cccc(Br)c3)c(C#N)cnc12`: the pIC50 is 5.60 in test [1]; 5.03 in test [2]; 5.05 in test [3]; 5.60 in test [4]; 5.54 in test [5].

With `C=C(CN(C)C)C(=O)Nc1cc2c(Nc3ccc(F)c(Cl)c3)c(C#N)cnc2cc1OCC`, the pIC50 in test [1] was 6.74; in test [2], 5.92; in test [3], 6.49; in test [4] it was 7.05; in test [5], 6.25.

With `N#Cc1cnc2ccc(NC(=O)/C=C/CN3CCOCC3)cc2c1Nc1ccc(F)c(Cl)c1`, the values for the pIC50 in test [2], in test [3] and in test [4] were 5.06, 5.20 and 6.66, respectively.

Regarding `COC[C@@H]1CCCN1CC#CC(=O)Nc1ccc2ncc(C#N)c(Nc3cccc(Br)c3)c2c1`, the pIC50 is 5.92 in test [1]; 5.91 in test [2]; 5.38 in test [3]; 6.27 in test [4]; 6.82 in test [5].

For `COc1cc2ncc(C#N)c(Nc3cccc(Br)c3)c2cc1NC(=O)/C=C/CN(C)C`, the pIC50 in test [1] is 6.85; in test [2] it was 5.25; in test [3], 5.93; in test [4], 7.52; in test [5], 6.10.

Consider `C=CC(=O)Nc1ccc2ncc(C#N)c(Nc3cccc(Br)c3)c2c1`, for which the pIC50 was 6.44 in test [1]; 5.79 in test [2]; 5.47 in test [3]; 6.36 in test [4]; 6.23 in test [5].

Consider `CC#CC(=O)Nc1ccc2ncc(C#N)c(Nc3cccc(Br)c3)c2c1`, for which the pIC50 in test [1] was 5.30; in test [2] it was 5.41; in test [3] it was 4.91; in test [4] it was 5.26; in test [5], 6.03.

In the case of `CN(C)C/C=C/C(=O)Nc1ccc2ncc(C#N)c(Nc3cccc(Br)c3)c2c1`, the pIC50 in test [1] was 6.35; in test [2], 5.38; in test [3] it was 5.26; in test [4], 6.74; in test [5] it was 6.51.

Take `CN(C)C/C=C/C(=O)Nc1ccc2ncc(C#N)c(Nc3ccc(F)c(Cl)c3)c2c1`: the pIC50 in test [1] was 6.82; in test [2], 5.71; in test [3], 6.06; in test [4], 7.30; in test [5], 6.19.

As to `C=CC(=O)Nc1cc2c(Nc3cccc(Br)c3)c(C#N)cnc2cc1OC`, the pIC50 is 6.51 in test [1], 5.33 in test [2], 5.73 in test [3] and 6.92 in test [4].

As for `CCN(CC)C(C)/C=C/C(=O)Nc1cc2c(Nc3ccc(F)c(Cl)c3)c(C#N)cnc2cc1OC` (stereo not drawn), the pIC50 in test [2] was 5.02; in test [3], 6.06; in test [4], 6.51.

In the case of `COCC#CC(=O)Nc1cc2c(Nc3cccc(Br)c3)c(C#N)cnc2cc1OC`, the pIC50 in test [1] was 6.14; in test [2], 6.42; in test [3], 5.75; in test [4], 6.54; in test [5], 6.10.

Turning to `C/C=C/C(=O)Nc1ccc2ncc(C#N)c(Nc3cccc(Br)c3)c2c1`, the pIC50 was 5.36 in test [1], 4.91 in test [3] and 4.99 in test [4].

For the compound `N#Cc1cnc2ccc(NC(=O)C#CCN3CCSCC3)cc2c1Nc1cccc(Br)c1`, the pIC50 was 7.00 in test [1]; 5.98 in test [2]; 6.46 in test [3]; 7.15 in test [4]; 6.26 in test [5].

Regarding `COc1cc2ncc(C#N)c(Nc3cccc(Br)c3)c2cc1NC(=O)/C=C/CN1CCOCC1`, the pIC50 in test [2] was 4.47; in test [3], 5.27; in test [4] it was 6.92.

Turning to `CN(C)C/C=C/C(=O)Nc1cc2c(Nc3ccc(F)c(Cl)c3)c(C#N)cnc2cc1OC(F)(F)F`, the pIC50 was 5.38 in test [2], 5.84 in test [3] and 6.52 in test [4].

As for `CCN(CC)C/C=C/C(=O)Nc1cc2c(Nc3ccc(F)c(Cl)c3)c(C#N)cnc2cc1OC`, the pIC50 in test [2] was 5.11; in test [3], 6.18; in test [4], 7.30.

As for `CCOc1cc2ncc(C#N)c(Nc3ccc(F)c(Cl)c3)c2cc1NC(=O)/C=C/CN(C)C` [PELITINIB], the pIC50 in test [4] is 8.00.
